{"data": "Results from different studies", "RPS6KA3": "Ribosomal protein S6 kinase alpha-3 (RPS6KA3, Homo sapiens, UniProt P51812)", "RPS6KA3 C-terminal kinase domain": "Ribosomal protein S6 kinase alpha-3, C-terminal kinase domain (RPS6KA3, Homo sapiens, UniProt P51812)", "RPS6KA3 N-terminal kinase domain": "Ribosomal protein S6 kinase alpha-3, N-terminal kinase domain (RPS6KA3, Homo sapiens, UniProt P51812)", "note": "Lines come from different studies, so protocols differ."}
{"Structure (SMILES)": "CC(C)S(=O)(=O)c1ccc2nccc(Nc3ccc4sc(C5CCCC5)nc4c3)c2c1", "target": "RPS6KA3", "test": "enzyme activity, inhibitor", "setting": "1 µM", "quantity": "activity vs control", "result": "113%"}
{"Structure (SMILES)": "COc1ccc2oc(-c3ccc4nc(N)oc4c3)c/c(=N\\c3ccccc3NC(=O)CCN)c2c1", "target": "RPS6KA3", "test": "binding", "setting": "1 µM", "quantity": "remaining binding", "result": "98%"}
{"Structure (SMILES)": "CCCCC(=O)Nc1ccc(-c2ccc3ncn(CCC)c(=O)c3c2)cn1", "target": "RPS6KA3 C-terminal kinase domain", "test": "binding, competition with immobilised ligand", "setting": "0.5 µM", "quantity": "remaining binding", "result": "99%"}
{"Structure (SMILES)": "Cc1cc(O)c(-c2ccc([C@@H](C)CN(C)C)cc2)c2c1[nH]c(=O)c1sccc12", "target": "RPS6KA3 C-terminal kinase domain", "test": "enzyme activity, inhibitor", "setting": "0.1 µM", "quantity": "inhibition", "result": "-17.5%"}
{"Structure (SMILES)": "COc1ccc2[nH]c3c4[nH]c5ccc(OC)cc5c4c4c(c3c2c1)C(=O)NC4=O", "target": "RPS6KA3 N-terminal kinase domain", "test": "binding, competition with immobilised ligand", "setting": "1 µM", "quantity": "remaining binding", "result": "21%"}
{"Structure (SMILES)": "C#Cc1cc(-c2cc(Nc3nc(N[C@@H](C)c4ccc(F)cn4)ncc3Cl)n[nH]2)ccc1C=O", "target": "RPS6KA3", "test": "enzyme activity, inhibitor", "setting": "0.2 µM", "quantity": "inhibition", "result": "39.8%"}
{"Structure (SMILES)": "CN1CCN(C(=O)c2ccc(NC(=O)Nc3ccc(N(C)c4ccnc(Nc5ccc(CS(C)(=O)=O)cc5)n4)cc3)cc2)CC1", "target": "RPS6KA3 C-terminal kinase domain", "test": "binding, competition with immobilised ligand", "setting": "1 µM", "quantity": "remaining binding", "result": "86%"}
{"Structure (SMILES)": "N#Cc1ccc(NC(=O)Nc2ccccc2)cc1", "target": "RPS6KA3 N-terminal kinase domain", "test": "cell-free assay, competition with immobilised ligand", "setting": "25 µM", "quantity": "remaining binding", "result": "90%"}
